Measured values: ChEMBL document CHEMBL4480455, “Anti-inflammatory Property of Imperatorin on Alveolar Macrophages and Inflammatory Lung Injury” (J Nat Prod, 2019)
Calls of active or inactive are those of the source. The calls are words filed in the database; no cut-off is given here.

Legend:
Mus musculus [1] = experiment: Effect on morphological changes in lungs of C57BL/6 mouse at 4 mg/kg, ip administered for 3 days by H and E staining based microscopic analysis; type: ADME, organism-based; conditions: in vivo, 72 h
In short: (§1)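 Male C57BL/6 mice dosed i.p. for 3 days, then given zymosan (4 mg/kg, i.t.) or saline. Lungs harvested 24 h later. Right lung fixed in 10% formalin, embedded in paraffin, cut into 5 μm sections, stained with H&E or Masson's trichrome and examined by microscopy. Collagen also measured by hydroxyproline assay on lung lysates. Mean ± SD, n≥4.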

Mus musculus [2] = experiment: Antiinflammatory activity in zymosan induced C57BL/6 mouse model of lung injury assessed as reduction in immune cell infiltration at 4 mg/kg, ip pretreated for 3 days followed by zymosan challenge and measured after 24 hrs by H and E staining based microscopic analysis; type: functional, organism-based; in short: as §1
Mus musculus [3] = experiment: Antiinflammatory activity in zymosan induced C57BL/6 mouse model of lung injury assessed as reduction in hypertrophic smooth muscle cells at 4 mg/kg, ip pretreated for 3 days followed by zymosan challenge and measured after 24 hrs by H and E staining based microscopic analysis; type: functional, organism-based; in short: as §1
Mus musculus [4] = experiment: Antiinflammatory activity in zymosan induced C57BL/6 mouse model of lung injury assessed as reduction in thinkened basement membrane at 4 mg/kg, ip pretreated for 3 days followed by zymosan challenge and measured after 24 hrs by H and E staining based microscopic analysis; type: functional, organism-based; in short: as §1
Mus musculus [5] = experiment: Antiinflammatory activity in zymosan induced C57BL/6 mouse model of lung injury assessed as reduction in subepithelial collagen deposition/fibrosis at 4 mg/kg, ip pretreated for 3 days followed by zymosan challenge and measured after 24 hrs by Masson's trichrome staining based microscopic analysis; type: functional, organism-based; in short: as §1
Mus musculus [6] = experiment: Antiinflammatory activity in zymosan induced C57BL/6 mouse model of lung injury assessed as reduction in collagen deposition at 4 mg/kg, ip pretreated for 3 days followed by zymosan challenge and measured after 24 hrs by hydroxyproline assay; type: functional, organism-based; in short: as §1
Mus musculus [7] = experiment: Antiinflammatory activity in zymosan induced C57BL/6 mouse model of lung injury assessed as reduction in wet to dry lung edema ratio at 4 mg/kg, ip pretreated for 3 days followed by zymosan challenge and measured after 24 hrs; type: functional, organism-based
In short: (§2)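 Male C57BL/6 mice, 25–30 g. Dosed i.p. daily for 3 days, then zymosan 4 mg/kg in 40 μL saline given by intratracheal instillation. After 24 h, BALF collected with five 0.2 mL PBS washes and centrifuged. Supernatant assayed for PGE2 and total protein. Cells counted by hemocytometer, and ≥300 cells on stained smears scored for differential counts. Left lung weighed, dried at 48 °C for 48 h, reweighed for wet/dry ratio.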

Mus musculus [8] = experiment: Antiinflammatory activity in zymosan induced C57BL/6 mouse model of lung injury assessed as reduction in total protein level in BALF at 4 mg/kg, ip pretreated for 3 days followed by zymosan challenge and measured after 24 hrs; type: functional, organism-based; in short: as §2
Mus musculus [9] = experiment: Antiinflammatory activity in zymosan induced C57BL/6 mouse model of lung injury assessed as reduction in PGE2 production in BALF at 4 mg/kg, ip pretreated for 3 days followed by zymosan challenge and measured after 24 hrs by ELISA; type: functional, organism-based; in short: as §2
Mus musculus [10] = experiment: Antiinflammatory activity in zymosan induced C57BL/6 mouse model of lung injury assessed as reduction in immune cell infiltration in BALF at 4 mg/kg, ip pretreated for 3 days followed by zymosan challenge and measured after 24 hrs by Diff-Quick staining based assay; type: functional, organism-based; in short: as §2
Mus musculus [11] = species on record: Mus musculus; experiment: Antiinflammatory activity in mouse MHS cells assessed as reduction in zymosan-induced iNOS mRNA expression preincubated for 30 mins followed by zymosan challenge and measured after 6 to 24 hrs by TRIzol reagent based qRT-PCR analysis; type: functional, cell-based
In short: (§3)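 MH-S alveolar macrophages grown in RPMI 1640 with 10% FBS at 37 °C and 5% CO2. Cells pretreated for 30 min, then given zymosan 10 μg/mL for 6 h. mRNA measured by SYBR Green real-time PCR (95 °C 10 min; 42 cycles of 95 °C 10 s, 60 °C 60 s) with actin as reference. Normalized to control; mean ± SD, n≥3.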

Mus musculus [12] = species on record: Mus musculus; experiment: Antiinflammatory activity in mouse MHS cells assessed as reduction in zymosan-induced COX2 mRNA expression preincubated for 30 mins followed by zymosan challenge and measured after 6 to 24 hrs by TRIzol reagent based qRT-PCR analysis; type: functional, cell-based; in short: as §3
Mus musculus [13] = species on record: Mus musculus; experiment: Antiinflammatory activity in mouse MHS cells assessed as reduction in zymosan-induced iNOS protein expression preincubated for 30 mins followed by zymosan challenge and measured after 6 to 24 hrs by Western blotting analysis; type: functional, cell-based
Mus musculus [14] = species on record: Mus musculus; experiment: Antiinflammatory activity in mouse MHS cells assessed as reduction in zymosan-induced COX2 protein expression preincubated for 30 mins followed by zymosan challenge and measured after 6 to 24 hrs by Western blotting analysis; type: functional, cell-based
[15] = Antiinflammatory activity in mouse MHS cells assessed as reduction in zymosan-induced iNOS protein expression at 1.5 ug/ml preincubated for 30 mins followed by zymosan challenge and measured after 6 to 24 hrs by Western blotting analysis relative to control (reference value: 2.93 +/- 0.84); type: functional
[16] = Antiinflammatory activity in mouse MHS cells assessed as reduction in zymosan-induced iNOS protein expression at 15 ug/ml preincubated for 30 mins followed by zymosan challenge and measured after 6 to 24 hrs by Western blotting analysis relative to control (reference value: 2.93 +/- 0.84); type: functional
[17] = Antiinflammatory activity in mouse MHS cells assessed as reduction in zymosan-induced COX2 protein expression at 1.5 ug/ml preincubated for 30 mins followed by zymosan challenge and measured after 6 to 24 hrs by Western blotting analysis relative to control (reference value: 2.2 +/- 1.8); type: functional
[18] = Antiinflammatory activity in mouse MHS cells assessed as reduction in zymosan-induced COX2 protein expression at 15 ug/ml preincubated for 30 mins followed by zymosan challenge and measured after 6 to 24 hrs by Western blotting analysis relative to control (reference value: 2.2 +/- 1.8); type: functional
[19] = Effect on iNOS protein expression in mouse MHS cells at 15 ug/ml after 30 mins by Western blotting analysis relative to tubulin (reference value: 1); type: ADME, cell-based; conditions: 0.5 h
[20] = Effect on COX2 protein expression in mouse MHS cells at 15 ug/ml after 30 mins by Western blotting analysis relative to tubulin (reference value: 1); type: ADME, cell-based; conditions: 0.5 h
Mus musculus [21] = species on record: Mus musculus; experiment: Antiinflammatory activity in mouse MHS cells assessed as reduction in zymosan-induced nitrite production at 1.5 to 15 ug/ml preincubated for 30 mins followed by zymosan challenge and measured after 6 to 24 hrs by Griess assay; type: functional, cell-based
In short: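 MH-S cells pretreated for 30 min, then given zymosan 10 μg/mL for 24 h. Supernatant nitrite reacted with equal volumes of 0.1% NED and 1% sulfanilamide in 5% phosphoric acid, 10 min in the dark. Absorbance read at 520 nm. Mean ± SD, n≥3.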

For `CC(C)=CCOc1c2occc2cc2ccc(=O)oc12` [PENTOSALEN], the Activity (Mus musculus [1]) was “Non-Toxic”, the Activity (Mus musculus [2]) was “Active” and the Activity (Mus musculus [3]) was “Active”. The Activity (Mus musculus [4]) was “Active”, the Activity (Mus musculus [5]) was “Active” and the Activity (Mus musculus [6]) was “Active”. For the same molecule, the Activity (Mus musculus [7]) was “Active”, the Activity (Mus musculus [8]) was “Active” and the Activity (Mus musculus [9]) was “Active”. The Activity (Mus musculus [10]) was “Active”, the Activity (Mus musculus [11]) was “Dose-dependent effect” and the Activity (Mus musculus [12]) was “Dose-dependent effect”. For the same molecule, the Activity (Mus musculus [13]) was “Dose-dependent effect”, the Activity (Mus musculus [14]) was “Dose-dependent effect” and the “fold change (FC)” value [15] was 2.5. For the same molecule, the “fold change (FC)” value [16] was 1.5, the “fold change (FC)” value [17] was 2.2 and the “fold change (FC)” value [18] was 1.8. For the same molecule, the “fold change (FC)” value [19] was 0.9, the “fold change (FC)” value [20] was 0.7 and the Activity (Mus musculus [21]) was “Active”.
